# SR-BI DiI inh – inhibitors of mouse SR-BI mediated HDL lipid uptake | Q61009 | ldlA[mSR-BI] CHO cells, DiI-HDL uptake fluorescence, 3 h | inhibition, % at 12.5 µM | 320,000 tested, 0.96% active;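 active = mean replicate inhibition of at least 70% and a set share of replicates each scoring 70 or more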
# TLR4 MyD88 comp – TLR4-MyD88 interaction inhibition in cells; inhibition, % at 8.4 µM; 200,000 tested, 0.18% active; HeLa CL3-4 TLR4/MyD88 BLA complementation, FRET ratio; in the data active = inhibition above about 25%
# TLR9-MyD88 block – TLR9-MyD88 interaction inhibition | inhibition, % at 4.98 µM | CHO BLA complementation TLR9-MyD88, CCF4 FRET ratio | AID 504734 | 340,000 tested, 0.21% active;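 active = inhibition above the mean over all tested compounds plus 3 SD, cut at about 21% in these data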
# SR-BI DiI-HDL act – SR-BI HDL lipid transfer activation; CHO ldlA[mSR-BI] cells, DiI-HDL uptake fluorescence, 3 h; 100 = double the neutral-control signal; 320,000 tested, 0.096% active; activation, % at 12.5 µM; AID 504775;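 active = mean replicate activation of at least 60% and every replicate at or above 60%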
#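 System: CHO ldlA[mSR-BI] cells / Medium: HEPES-buffered (25 mM, pH 7.4) F12 plus 0.5% BSA / Probe or stimulus: labelled HDL, 10 µg/mL / Doses: single compound concentration, delivered by pin transfer / Schedule: 3 h, 37 °C / Measured by: DiI fluorescence, bottom read / Measure: cell-associated DiI fluorescence as measure of HDL uptake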
# Lipid droplet – modulators of hepatic lipid droplet formation; 240,000 tested, 0.4% active; inhibition, % at 6.5 µM; AML12 mouse hepatocytes, oleate lipid droplets, BODIPY imaging; AID 1656;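 active = lipid droplet intensity inhibited by at least 50%, with more than 500 cells counted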
#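 System: AML12 hepatocytes (mouse). Probe or stimulus: oleic acid at 100 µM to induce lipid droplet formation. Times: overnight treatment with compound plus oleate. Detection: Image-based BODIPY and DAPI two-channel analysis. Evaluation: percent inhibition of filter-corrected integrated lipid droplet intensity per well.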
# NOD2-RIPK2 inh – NOD2-RIPK2 protein interaction inhibition. O43353. CHO BLA complementation NOD2-RIPK2, CCF4 ratio. inhibition, % at 4.98 µM. 360,000 tested, 0.38% active. AID 624267; in the data active = inhibition above about 21%
# Target sequence (O43353 whole entry, looked up): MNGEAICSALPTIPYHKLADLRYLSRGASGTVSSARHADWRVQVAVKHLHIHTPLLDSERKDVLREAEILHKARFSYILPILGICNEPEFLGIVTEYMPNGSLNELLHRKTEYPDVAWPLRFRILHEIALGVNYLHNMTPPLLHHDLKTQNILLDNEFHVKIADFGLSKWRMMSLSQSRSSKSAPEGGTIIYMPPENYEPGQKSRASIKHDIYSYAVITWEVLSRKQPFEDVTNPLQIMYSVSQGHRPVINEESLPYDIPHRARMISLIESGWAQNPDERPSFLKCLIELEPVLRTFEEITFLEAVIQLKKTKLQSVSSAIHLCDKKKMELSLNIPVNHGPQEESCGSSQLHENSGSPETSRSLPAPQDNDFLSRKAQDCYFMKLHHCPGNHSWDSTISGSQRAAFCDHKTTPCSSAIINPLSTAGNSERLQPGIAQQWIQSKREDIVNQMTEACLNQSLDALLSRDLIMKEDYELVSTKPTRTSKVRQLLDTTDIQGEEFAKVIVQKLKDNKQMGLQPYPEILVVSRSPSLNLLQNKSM
# A number is an active result; – = inactive; · = no result shown. Most compounds without a hit are left out; they make up all but 1.6% or so of the library.
SMILES,SR-BI DiI inh,TLR4 MyD88 comp,TLR9-MyD88 block,SR-BI DiI-HDL act,Lipid droplet,NOD2-RIPK2 inh
Cc1cc(NC(=O)c2cncc(Br)c2)ccc1NC(=O)c1cc2ccccc2o1,96.6,·,–,–,–,–
CN(C(=O)CO/N=C/c1ccc(Cl)cc1)c1ccccc1,–,–,–,–,–,–
CCOc1ccc(-n2cc(C(=O)NCc3ccco3)c3cc(OC)c(OC)cc3c2=O)cc1,–,–,–,–,·,–
CCOc1cc(S(=O)(=O)n2nc(C)cc2C)ccc1Br,–,–,–,–,–,–
COc1ccc2c(c1OC)C(=O)OC2,–,–,–,–,–,–
CN(CC(=O)NCCCN1CCOCC1)S(=O)(=O)c1ccc(Br)cc1,78,–,–,–,–,–
COc1ccccc1Nc1nc(NCCCCO)nc(N2CCCC2)n1,–,·,–,–,·,–
Cc1c(C(=O)c2ccc(N(C)C)cc2)c2ccccn2c1CCC#N,72.9,–,–,–,–,–
COc1ccc(OCC(O)CN2CCC(CN3C(=O)c4cccc5cccc(c45)C3=O)CC2)cc1 (stereo unspecified),77.1,·,–,–,·,–
CCN1C(=O)/C(=C/c2ccc(N3CCCC3)cc2)NC1=S,–,–,–,–,64.8,–
COc1ccc(Nc2nc(-c3cccc([N+](=O)[O-])c3)nc3ccccc23)c(OC)c1,91,–,–,–,–,–
CCOc1ccc(NC(=O)Nc2cc(OCC(F)(F)F)cc(OCC(F)(F)F)c2)cc1,75,–,–,–,–,–
Clc1ccc(-c2csc(N/N=C/c3ccc4c(c3)OCO4)n2)cc1,109.0,–,–,–,–,–
CCCCOc1ccc(C(=O)Nc2cccc(-n3cnnn3)c2)cc1OC,75,·,–,–,–,–
COc1cc(NC(=O)c2cc3c(C)nc4ccccc4c3o2)cc(OC)c1OC,73,–,–,–,·,–
CC1CN(C(C)C)C(=S)NC1=O (stereo unspecified),–,·,–,–,·,–
COc1cccc(/C=C2\CCCCC2=O)c1,–,·,–,–,–,–
COc1ccc(CC(=O)Nc2ccc(/C(C)=N/NC(=O)c3ccc(OC)cc3OC)cc2)cc1,74.5,·,–,–,–,–
COc1cccc(Nc2nc(-c3cccc(N4C(=O)c5ccccc5C4=O)c3)cs2)c1,91.2,–,–,–,·,–
O=C(O)c1nn(Cc2ncc(-c3cccc(Cl)c3)o2)c(=O)c2ccccc12,–,·,–,–,–,–
Cc1cccc2c1nc(-c1ccccc1)n1cnnc21,–,–,–,853.8,–,–
CCCc1c(C(=O)N/N=C/c2ccc(C)o2)nnn1-c1nonc1N,·,·,–,·,·,–
NC(=O)c1ccc(NC(=O)CNC(=O)c2sc3ccccc3c2Cl)cc1,–,·,–,–,·,–
Fc1ccc(Nc2nc(N3CCOCC3)nc(N3CCOCC3)n2)cc1Cl,–,·,–,–,–,–
C/C(=N\Nc1cc(C)nc(NCc2ccccc2)n1)c1ccc([N+](=O)[O-])cc1,86,·,–,–,–,–
SMILES,SR-BI DiI inh,TLR4 MyD88 comp,TLR9-MyD88 block,SR-BI DiI-HDL act,Lipid droplet,NOD2-RIPK2 inh
COc1ccc(/C=N/NC(=S)Nc2cc(C(F)(F)F)ccc2Cl)cc1,·,·,·,·,–,–
COCCCNC(=O)c1c(NC(=O)C2COc3ccccc3O2)sc2c1CCCC2 (stereo unspecified),76,–,–,–,–,–
O=C(N/N=C/c1cc([N+](=O)[O-])ccc1N1CCCCCC1)c1ccccn1,80.2,–,–,–,–,–
COC(=O)c1cccc(CN2C(=O)C(C)Oc3ccc(C)cc32)c1 (stereo unspecified),·,·,·,·,·,–
C/C(=N\NC(N)=S)C1C2C3CC4C5CC(C42)C1C53 (stereo unspecified),83,–,–,–,–,–
Cc1cccc(-n2c(N)c(-c3nc4ccccc4n3C)c3nc4ccccc4nc32)c1,72.8,–,–,–,–,–
COc1ccc(Nc2nc(-c3cccs3)nc3ccccc23)c(OC)c1,77,–,–,–,–,–
Cc1cc(C)cc(NC(=S)N2CCC(C(=O)c3ccc(F)cc3)CC2)c1,–,·,–,–,·,–
O=C(NC(=S)NCCN1CCOCC1)c1ccc(Cl)cc1,–,–,–,–,–,–
COc1ccc(-n2nc(C(=O)NCC(=O)Nc3cc(Cl)c(OC)cc3OC)c3ccccc3c2=O)cc1,84,·,–,–,–,–
COc1ccc(NC(=O)c2cc(-c3ccncc3)nc3ccc(Br)cc23)cc1OC,83,·,–,–,–,–
O=C(N/N=C/C1=C(N2CCOCC2)C(=C\c2ccccc2)/CC1)Nc1ccccc1,74,–,–,–,–,–
O=S(=O)(c1ccccc1)N1CCN(C/C=C/c2ccccc2)CC1,–,·,–,–,–,–
COc1cccc(/C=N/NC(=O)c2c(C)nc3ccc(Cl)cn23)c1O,120,·,–,–,–,–
COc1ccc2ccccc2c1/C=N/NC(=S)Nc1cc(S(=O)(=O)N2CCOCC2)ccc1N1CCOCC1,–,–,–,–,–,–
O=C(NCc1ccccc1)C(c1ccc(C(F)(F)F)cc1)n1c(=O)c(-c2ccccc2)nc2ccccc21 (stereo unspecified),·,·,·,·,·,–
CC(C)c1ccc(NC(=O)C2(C)Cc3c(-c4ccc(C(N)=O)cc4)ccnc3O2)cc1 (stereo unspecified),·,·,·,·,·,–
CCC(C)(C)C1CCc2[nH]nc(C(=O)NCc3ccc(OC)cc3)c2C1 (stereo unspecified),–,·,–,–,·,–
COC(=O)c1c(-c2ccsc2)sc2ccc(-c3cc(OC)c(OC)c(OC)c3)cc12,75,·,–,–,·,–
Cc1ccccc1NC(=S)c1nc2ccccc2[nH]1,78.7,–,–,–,–,–
COc1ccc(-c2nnn(CC(=O)N(C3CCCC3)C(C)C(=O)NC3CCCC3)n2)cc1OC (stereo unspecified),–,–,–,–,·,–
Nc1c(C(=O)Nc2ccccc2)sc2nc3c(c(-c4ccco4)c12)CCC3,80.2,–,–,–,·,–
O=C(CCN1C(=O)C2C3CCC(C3)C2C1=O)Nc1cccc(Cl)c1 (stereo unspecified),–,·,–,–,–,–
CC1CC(C)CN(CCCNC(=O)c2csc3c2CCCC3)C1 (stereo unspecified),–,–,–,–,–,–
COc1cc(NC(=O)c2ccccc2[N+](=O)[O-])ccc1NC(=O)c1cc2ccccc2o1,76.6,·,–,–,·,–
Cc1c(C(=O)c2ccc(F)cc2F)c2ccccn2c1CCC#N,–,·,–,–,–,–
